From ChEMBL document CHEMBL1147403, “MexAB-OprM specific efflux pump inhibitors in Pseudomonas aeruginosa. Part 3: Optimization of potency in the pyridopyrimidine series through the application of a pharmacophore model” (2004)

Key:
Format in all cases: functional
Pseudomonas aeruginosa [1] = assay: Minimum inhibitory concentration against Pseudomonas aeruginosa in presence of aztreonam substrate and with 0.125% human serum albumin, (100% growth inhibition)
In short: (§1)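 Potentiation of aztreonam, a MexAB-OprM substrate, against P. aeruginosa PAM1723 (MexAB-OprM overexpressed; MexCD-OprJ and MexEF-OprN genetically disrupted). Run without HSA and with 0.125% human serum albumin. Value is the inhibitor concentration (µg/mL) giving 8-fold potentiation (MPC8).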

Pseudomonas aeruginosa [2] = assay: Intrinsic antibacterial activity against Pseudomonas aeruginosa
In short: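 Tested alone for antibacterial activity against P. aeruginosa PAM1723, a strain that overexpresses the MexAB-OprM pump and has MexCD-OprJ and MexEF-OprN genetically disrupted; MIC in µg/mL.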

Pseudomonas aeruginosa [3] = assay: Minimum inhibitory concentration against Pseudomonas aeruginosa in presence of LVFX substrate, (100% growth inhibition)
In short: (§2)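 Potentiation of levofloxacin (LVFX), a MexAB-OprM substrate, against P. aeruginosa PAM1723 (MexAB-OprM overexpressed; MexCD-OprJ and MexEF-OprN genetically disrupted). Value is the inhibitor concentration (µg/mL) giving 4-fold (MPC4) or 8-fold (MPC8) potentiation.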

Pseudomonas aeruginosa [4] = assay: Minimum inhibitory concentration Pseudomonas aeruginosa in presence of LVFX substrate, (100% growth inhibition); in short: as §2
Pseudomonas aeruginosa [5] = assay: Minimum inhibitory concentration against Pseudomonas aeruginosa in presence of aztreonam substrate and with out human serum albumin, (100% growth inhibition); in short: as §1
Rattus norvegicus = species on record: Rattus norvegicus; assay: Serum protein binding of compound was evaluated using rat serum
Pseudomonas aeruginosa [6] = assay: Minimum concentration of inhibitor required to reduce (potentiate) the activity of antibacterial drug aztreonam by 8-fold in absence of human serum using Pseudomonas aeruginosa, value reported is for 100% growth inhibition; in short: as §1

| SMILES | MIC (Pseudomonas aeruginosa [2]) [µg/mL] | MPC8 (Pseudomonas aeruginosa [1]) [µg/mL] | MPC8 (Pseudomonas aeruginosa [3]) [µg/mL] | MPC4 (Pseudomonas aeruginosa [4]) [µg/mL] | MPC8 (Pseudomonas aeruginosa [5]) [µg/mL] | Binding (Rattus norvegicus) [%] | MPC8 (Pseudomonas aeruginosa [6]) [µg/mL] |
| --- | --- | --- | --- | --- | --- | --- | --- |
| CC(C)c1csc(CCc2ccn3c(=O)c(/C=C/C(=O)O)c(N4CCCC(OC(N)=O)C4)nc3c2)n1 (stereo not drawn) | > 320 | 16 | 8 | 1 | 32 | 91.2 |  |
| CC(C)c1csc(CCc2ccn3c(=O)c(/C=C/C(=O)O)c(N4CCOCC4)nc3c2)n1 | > 320 | 32 | 16 | 2 | 16 | 92 |  |
| CC(C)c1csc(CCc2ccn3c(=O)c(C#CC(=O)O)c(N4CCOCC4)nc3c2)n1 | > 320 | 16 | 16 | 2 | 8 |  |  |
| CC(C)c1csc(CCc2ccn3c(=O)c(/C=C/C(=O)O)c(N4CCCC(CO)C4)nc3c2)n1 (stereo not drawn) | > 320 | 16 | 16 | 2 | 16 | 91.5 |  |
| CC(C)c1csc(CCc2ccn3c(=O)c(/C=C/C(=O)O)c(N4CCC(OC(N)=O)CC4)nc3c2)n1 | > 320 | 16 | 16 | 2 | 16 |  |  |
| CC(C)c1csc(/C=C/c2cccc(NC(=O)Cc3ccccc3C(=O)O)c2)n1 | > 320 | 16 | 2 | 1 | 2 | >98 |  |
| CC(C)c1csc(CCc2ccn3c(=O)c(CCC(=O)O)c(N4CCCC(O)C4)nc3c2)n1 (stereo not drawn) | > 320 |  | >128 | 32 | >128 |  |  |
| CC(C)c1csc(CCc2ccn3c(=O)c(/C=C/C(=O)O)c(N4CCC(O)CC4)nc3c2)n1 | > 320 | 16 | 8 | 1 | 16 |  |  |
| CC(C)c1csc(CCc2ccn3c(=O)c(/C=C/C(=O)O)c(N4CCCN(C)CC4)nc3c2)n1 | > 320 | 128 | 128 | 8 | 128 |  |  |
| CC(C)c1csc(CCc2ccn3c(=O)c(/C=C/c4nn[nH]n4)c(N4CCCC(O)C4)nc3c2)n1 (stereo not drawn) | > 320 | 4 | 4 | 0.5 | 4 |  |  |
| CC(C)c1csc(CCc2ccn3c(=O)c(/C=C/C(=O)O)c(N4CCC(CO)CC4)nc3c2)n1 | > 320 | 16 | 8 | 1 | 16 |  |  |
| CC(C)c1csc(CCc2ccn3c(=O)c(/C=C/C(=O)O)c(N4CCCCC4)nc3c2)n1 | > 320 | 8 | 4 | 0.5 | 4 |  |  |
| CC(C)c1csc(CCc2ccn3c(=O)c(/C=C/C(=O)O)c(N4CCCCC4CO)nc3c2)n1 (stereo not drawn) | > 320 | 64 | 64 | 8 | 64 |  |  |
| CC(C)c1csc(CCc2ccn3c(=O)c(/C=C/C(=O)O)c(N4CCC(N(C)C)CC4)nc3c2)n1 | > 320 | 128 | >128 | 32 | 128 |  |  |
| CC(C)c1csc(CCc2ccn3c(=O)c(-c4nnn[nH]4)cnc3c2)n1 | > 320 | 16 | >16 | >16 | 16 | 81.5 |  |

More lines, main results first:

| MIC (Pseudomonas aeruginosa [2]) [µg/mL] | SMILES | MPC8 (Pseudomonas aeruginosa [1]) [µg/mL] | MPC8 (Pseudomonas aeruginosa [3]) [µg/mL] | MPC4 (Pseudomonas aeruginosa [4]) [µg/mL] | MPC8 (Pseudomonas aeruginosa [5]) [µg/mL] | Binding (Rattus norvegicus) [%] | MPC8 (Pseudomonas aeruginosa [6]) [µg/mL] |
| --- | --- | --- | --- | --- | --- | --- | --- |
| > 320 | CC(C)c1csc(CCc2ccn3c(=O)c(/C=C/C(=O)O)c(N4CC[C@@H](N(C)C)C4)nc3c2)n1 | 64 | 128 | 8 | 128 | 69.3 |  |
| > 320 | CCCNc1nc2cc(CCc3nc(C(C)C)cs3)ccn2c(=O)c1/C=C/C(=O)O | 32 | >32 | 8 | >32 |  |  |
| > 320 | CCC(CC)Nc1nc2cc(CCc3nc(C(C)C)cs3)ccn2c(=O)c1/C=C/C(=O)O | 128 | >128 | 32 | 128 |  |  |
| > 320 | CC(C)c1csc(CCc2ccn3c(=O)c(/C=C/C(=O)O)c(N4CCN(C)CC4)nc3c2)n1 | 32 | 32 | 8 | 16 | 67.8 |  |
| > 320 | CC(C)c1csc(CCc2ccn3c(=O)c(/C=C/C(=O)O)c(N[C@H](CO)[C@@H](O)c4ccccc4)nc3c2)n1 (single isomer, unassigned) | 64 | 64 | 8 | 64 |  |  |
| > 320 | CC(C)c1csc(CCc2ccn3c(=O)c(/C=C/C(=O)O)c(N4CCCC(O)C4)nc3c2)n1 (stereo not drawn) | 16 | 8 | 0.5 | 8 | 82.1 |  |
| > 320 | CC(C)c1csc(CCc2ccn3c(=O)c(/C=C/C(=O)O)c(NCC4CCCCC4)nc3c2)n1 | >64 | >64 | 8 | >64 |  |  |
| > 320 | CC(C)c1csc(CCc2ccn3c(=O)c(/C=C/C(=O)O)c(N4CCCC(N(C)C)C4)nc3c2)n1 (stereo not drawn) | 128 | 128 | 8 | >128 |  |  |
| > 320 | CC(C)Nc1nc2cc(CCc3nc(C(C)C)cs3)ccn2c(=O)c1/C=C/C(=O)O | 64 | 64 | 8 | 64 | 82.1 |  |
| > 320 | CC(C)c1csc(CCc2ccn3c(=O)c(/C=C/C(=O)O)c(NCc4ccccn4)nc3c2)n1 | 32 | 128 | 16 | 32 |  |  |
| > 320 | CC(C)c1csc(CCc2ccn3c(=O)c(/C=C/C(=O)O)c(N4CCC(O)C4)nc3c2)n1 (stereo not drawn) | 32 | 32 | 4 | 32 |  |  |
| > 320 | CC(C)c1csc(CCc2ccn3c(=O)c(/C=C/C(=O)O)c(NCCc4ccncc4)nc3c2)n1 | 32 | 64 | 8 | 16 |  |  |
| > 320 | CC(C)c1csc(CCc2ccn3c(=O)c(/C=C/C(=O)O)c(N[C@H]4CC[C@H](O)CC4)nc3c2)n1 | >64 | >64 | 16 | >64 |  |  |
| > 320 | CC(C)c1csc(CCc2ccn3c(=O)c(/C=C/C(=O)O)c(N4CCCC4)nc3c2)n1 | 8 | 8 | 2 | 8 |  |  |
| > 320 | CC(C)c1csc(CCc2ccn3c(=O)c(/C=C/C(=O)O)c(NCCc4ccc(F)cc4)nc3c2)n1 | >32 | >32 | 8 |  |  | >32 |
| > 320 | CCCC(CC)Nc1nc2cc(CCc3nc(C(C)C)cs3)ccn2c(=O)c1/C=C/C(=O)O (stereo not drawn) | 32 | 16 | 2 | 32 |  |  |
